Source: ChEMBL document CHEMBL1126730, “Synthesis and pharmacological evaluation of 4a-phenanthrenamine derivatives acting at the phencyclidine binding site of the N-methyl-D-aspartate receptor complex” (J Med Chem, 1993)

What was measured:
[1] = Partition coefficient (logP) (HPLC); assay type: physicochemical; conditions: octanol/water
[2] = Partition coefficient was measured using a standard shake flask (SF) method at pH 7.4.; assay type: physicochemical; conditions: octanol/water
Summary of the method: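 Shake-flask partitioning at pH 7.4.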

[3] = target: Glutamate NMDA receptor; assay: Binding affinity towards PCP site of the NMDA receptor was measured by displacement of […] in […]; assay type: tissue-based, Brain
[4] = target: Glutamate NMDA receptor; assay: Ability to inhibit glutamate induced accumulation of [45 [Ca2+]] in cultured rat cortical neurons; assay type: functional
Summary of the method: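 Fetal rat cortical hemisphere dissociated cultures used on day 14-16 after plating. Medium was serum- and Mg-free HBSS with 1.4 mM CaCl2, pH 7.4 (35 mM bicarbonate), 37 °C, 5% CO2. Cells were exposed 30 min to 100 μM L-glutamate (final) plus [45Ca2+] (2 μCi/mL) ± test agent, washed with saline, lysed, and counted. Baseline was subtracted.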

[5] = target: T1, Glutamate NMDA receptor (Rattus norvegicus) (UniProt P35439+Q00959+Q00960+Q00961+Q62645+Q8VHN2+Q9R1M7); assay: Evaluated in vivo for its NMDA antagonist activity by the inhibition of NMDA-induced lethality in mice; assay type: functional, organism-based; conditions: Mus musculus; target entry is the homologue from another species
Summary of the method: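 CF-1 mice, 22-28 g. Test agent or vehicle (0.9% saline, 5 mL/kg) was given by retrobulbar injection 5 min before a 25 mg/kg NMDA bolus given retrobulbar in the other eye. Endpoint was prevention of lethality.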

[6] = organism: Mus musculus; assay: Testing for ataxia was done by using an inverted screen technique; assay type: functional
Summary of the method: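 Inverted-screen test in CF-1 mice (22-28 g), scored 5 min after retrobulbar test agent in 0.9% saline (5 mL/kg), immediately before NMDA injection.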

[7] = target: T1, Glutamate NMDA receptor (Rattus norvegicus); assay: Percent inhibition at PCP site of NMDA receptor complex was measured by displacement of […] in whole rat brain homogenate at 10 E-7 M; assay type: tissue-based
Summary of the method: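 [3H]TCP displacement from rat brain membrane preparation (cortical membranes in the methods; whole-brain homogenate in the assay description), following a previously published procedure.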

Compound | logP [1] | logD [2] | IC50 [3] | IC50 [4] | ED50 [5] | Ataxia [6] | inhibition [7]
CNC12CCCCC1CC(O)c1ccccc12 (stereo not given) | 1.84 | 0.73 | 1490 nM |  |  |  | 
NC12CCCCC1CCc1sccc12 (stereo not given) | 3.02 | 0.66 | 43 nM | 1570 nM | 0.97 mg/kg | 3 mg/kg | 
CNC12CCCCC1CCc1ccc(O)cc12 (stereo not given) | 2.56 | 0.31 | 2.07 nM | 64 nM | 0.89 mg/kg | 0.58 mg/kg | 
NC12CC=CCC1CSc1ccccc12 (stereo not given) |  |  | 101 nM | 1700 nM |  |  | 
CNC12CCCCC1CC(C)c1ccccc12 (stereo not given) |  |  | 317 nM |  |  |  | 
c1ccc(C2(N3CCCCC3)CCCCC2)cc1 [PHENCYCLIDINE] |  |  |  | 200 nM | 0.55 mg/kg | 1 mg/kg | 
CNC12CC=CCC1CC(C)(C)c1ccccc12 (stereo not given) |  |  |  |  |  |  | 0%
CNC12CC=CCC1CCc1ccccc12 (stereo not given) | 3.07 |  | 27.3 nM | 400 nM | 1.8 mg/kg | 0.6 mg/kg | 
NC12CCCCC1CCc1ccccc12 (stereo not given) | 2.92 |  | 25.4 nM | 370 nM |  | 0.55 mg/kg | 
NC12CCCCC1CSc1ccccc12 (stereo not given) |  |  | 80.6 nM | 1870 nM | 2.9 mg/kg | 4.7 mg/kg | 
NC12CC=CCC1CCc1ccccc12 (stereo not given) | 2.75 |  | 87.5 nM | 2350 nM | 4.2 mg/kg | <1 mg/kg | 
CCNC12CCCCC1CCc1ccccc12 (stereo not given) | 3.41 | 1.15 | 199 nM |  |  |  | 
CNC12CCCCC1CC(C)(C)c1ccccc12 (stereo not given) |  |  | 20800 nM |  |  |  | 
NC12CCCCC1CCc1ccccc12 (single isomer, unassigned; form 1) |  |  |  |  | 1.3 mg/kg |  | 
CN[C@]12CCCCC1CCc1ccccc12 (stereo not given in full) |  |  | 7.47 nM | 180 nM | 0.39 mg/kg | 0.18 mg/kg | 
CC1(C)CC2CCCCC2(N)c2ccccc21 (stereo not given) |  |  | 37000 nM |  |  |  | 
CNC12CCCCC1CCc1sccc12 (stereo not given) |  |  | 31 nM | 350 nM | 0.89 mg/kg | 1 mg/kg | 
CNC12CCCCC1COc1ccccc12 (stereo not given) | 3.31 | 0.96 | 113 nM | 2300 nM | 3.7 mg/kg | 0.63 mg/kg | 
COc1ccc2c(c1)C1(N)CCCCC1CC2 (stereo not given) |  |  | 18 nM | 440 nM | 1.2 mg/kg | 1.3 mg/kg | 
CNC12CCCCC1Sc1ccccc12 (stereo not given) |  |  |  | 210 nM | 0.41 mg/kg |  | 
c1ccc2c(c1)CCC1CCCCC21N1CCCCC1 (stereo not given) |  |  |  |  |  |  | 7%
COc1ccc2c(c1)C1(N)CC=CCC1CC2 (stereo not given) |  |  | 46 nM | 850 nM | 2.1 mg/kg | 2.1 mg/kg | 
CN[C@]12CCCCC1CSc1ccccc12 (stereo not given in full) |  |  | 30 nM |  |  |  | 
CNC12CC=CCC1CSc1ccccc12 (stereo not given) |  |  | 69 nM | 420 nM | 2 mg/kg | 1.8 mg/kg | 
NC12CCCCC1COc1ccccc12 (stereo not given) |  |  | 178 nM |  | 5.7 mg/kg | 10 mg/kg | 
CN[C@]12CCCCC1Cc1ccccc12 (stereo not given in full) |  |  | 10.1 nM | 120 nM | 0.1 mg/kg |  | 
NC1c2ccccc2CCC12CCCC2 (stereo not given) |  |  |  |  |  |  | 8%
CNC12CCCCC1CCc1c(C)cc(OC)cc12 (stereo not given) | 4.02 | 1.72 | 53.5 nM | 930 nM | 5.6 mg/kg | 3.3 mg/kg | 
CNC12CCCCC1CCc1ccccc12 (stereo not given) | 3.25 |  | 14.7 nM | 310 nM | 0.54 mg/kg | 0.44 mg/kg | 
CNC12CCCCC1CCc1ccc(OC)cc12 (stereo not given) | 3.75 | 1.51 | 5.8 nM | 1110 nM | 1 mg/kg | 0.4 mg/kg | 
